The source made the active and inactive calls. No cut-off for these calls is given here.
What was measured:
Oocyte [1] = assay: Inhibition of immature stage VI Xenopus oocyte maturation assessed as inhibition of progesterone-mediated maturation measured as germinal vesicle (nuclear) breakdown at 100 uM after overnight incubation; format: functional, cell-based
How it was run: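 Oocytes (20 per well) pre-treated overnight with compound (100 μM final, DMSO) or DMSO vehicle, then stimulated with 2 μg/ml progesterone. GVBD (animal-pole white spot) scored at the time 50% of DMSO controls reach GVBD. Rate relative to control: 1.0 means no difference, above 1.0 acceleration, below 1.0 delay, 0.0 no maturation. Differences over 20% followed up.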

Oocyte [2] = assay: Inhibition of immature stage VI Xenopus oocyte maturation assessed as inhibition of progesterone-mediated maturation measured as germinal vesicle (nuclear) breakdown at 1 to 100 uM after overnight incubation; format: functional, cell-based
Oocyte [3] = assay: Inhibition of immature stage VI Xenopus oocyte maturation assessed as inhibition of progesterone-mediated maturation measured as germinal vesicle (nuclear) breakdown after overnight incubation; format: functional, cell-based; settings: Xenopus laevis
Xenopus [4] = assay: Inhibition of Cyclin B/CDK in immature stage VI Xenopus oocyte by Western blot analysis
How it was run: (§1)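 Oocytes pre-treated with DMSO or compound, stimulated with progesterone, and lysed at the time 50% of DMSO oocytes reached GVBD. Lysates analysed by 10% gel western blot with phospho-Cdc2 Tyr15 (inhibitory site) and phospho-MAPK antibodies (1:1000), tubulin 1:20,000. Membrane blocked in 1% BSA, 60 min, room temperature.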

Xenopus [5] = assay: Inhibition of MPF in immature stage VI Xenopus oocyte by Western blot analysis; how it was run: as §1
[6] = Anticancer activity against human PC3 cells assessed as growth inhibition at 10^-5 M; format: functional; settings: PC-3, read-out: GI
How it was run: (§2)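 NCI-60 human tumour cell line panel screened at a single concentration of 10^-5 M; value is percent growth inhibition relative to untreated growth.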

[7] = Anticancer activity against human MOLT4 cells assessed as growth inhibition at 10^-5 M; format: functional; settings: MOLT-4, read-out: GI; how it was run: as §2

Compound | inhibition (Oocyte [1]) | inhibition (Oocyte [2]) | EC50 (Oocyte [3]) | inhibition (Xenopus [4]) | inhibition (Xenopus [5]) | inhibition of growth at 10 µM [6] | inhibition of growth at 10 µM [7]
C[C@@]12CC/C=C(/CO)CC[C@@H]3/C(=C\c4ccsc4)C(=O)O[C@@H]3[C@@H]1O2 | Active | – | – | – | – | – | –
C/C1=C\CC[C@@]2(C)O[C@@H]2[C@H]2OC(=O)/C(=C/c3ccc(N)cc3)[C@@H]2CC1 | Active | Active | 5 µM | inactive | inactive | 20.5% | 24.2%
